# Measurements: ChEMBL document CHEMBL1146857 (J Med Chem, 2006)
# Active and inactive are the calls of the source. The calls are words filed in the database; no cut-off is given here.
# What was measured:
# HCT-116 [1] = experiment: Increase in acetylated alpha-tubulin accumulation in human HCT116 cells after 8 hrs; format: functional, cell-based
# Procedure, shortened: (§1)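 HCT116 cells were treated for 8 h in McCoy5A medium with 0.1% DMSO over a range of concentrations. Acetylated α-tubulin and histone H4 were detected by Western blot and quantified, and EC50 values were estimated from the concentration curves.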
# Histone deacetylase 4 = Histone deacetylase 4 (Homo sapiens, UniProt P56524); experiment: Inhibition of HDAC4
# [2] = molecular target: T1, Protein deacetylase HDAC6 (Homo sapiens, UniProt Q9UBN7); experiment: Inhibition of HDAC6
# T1 sequence (Q9UBN7 whole entry): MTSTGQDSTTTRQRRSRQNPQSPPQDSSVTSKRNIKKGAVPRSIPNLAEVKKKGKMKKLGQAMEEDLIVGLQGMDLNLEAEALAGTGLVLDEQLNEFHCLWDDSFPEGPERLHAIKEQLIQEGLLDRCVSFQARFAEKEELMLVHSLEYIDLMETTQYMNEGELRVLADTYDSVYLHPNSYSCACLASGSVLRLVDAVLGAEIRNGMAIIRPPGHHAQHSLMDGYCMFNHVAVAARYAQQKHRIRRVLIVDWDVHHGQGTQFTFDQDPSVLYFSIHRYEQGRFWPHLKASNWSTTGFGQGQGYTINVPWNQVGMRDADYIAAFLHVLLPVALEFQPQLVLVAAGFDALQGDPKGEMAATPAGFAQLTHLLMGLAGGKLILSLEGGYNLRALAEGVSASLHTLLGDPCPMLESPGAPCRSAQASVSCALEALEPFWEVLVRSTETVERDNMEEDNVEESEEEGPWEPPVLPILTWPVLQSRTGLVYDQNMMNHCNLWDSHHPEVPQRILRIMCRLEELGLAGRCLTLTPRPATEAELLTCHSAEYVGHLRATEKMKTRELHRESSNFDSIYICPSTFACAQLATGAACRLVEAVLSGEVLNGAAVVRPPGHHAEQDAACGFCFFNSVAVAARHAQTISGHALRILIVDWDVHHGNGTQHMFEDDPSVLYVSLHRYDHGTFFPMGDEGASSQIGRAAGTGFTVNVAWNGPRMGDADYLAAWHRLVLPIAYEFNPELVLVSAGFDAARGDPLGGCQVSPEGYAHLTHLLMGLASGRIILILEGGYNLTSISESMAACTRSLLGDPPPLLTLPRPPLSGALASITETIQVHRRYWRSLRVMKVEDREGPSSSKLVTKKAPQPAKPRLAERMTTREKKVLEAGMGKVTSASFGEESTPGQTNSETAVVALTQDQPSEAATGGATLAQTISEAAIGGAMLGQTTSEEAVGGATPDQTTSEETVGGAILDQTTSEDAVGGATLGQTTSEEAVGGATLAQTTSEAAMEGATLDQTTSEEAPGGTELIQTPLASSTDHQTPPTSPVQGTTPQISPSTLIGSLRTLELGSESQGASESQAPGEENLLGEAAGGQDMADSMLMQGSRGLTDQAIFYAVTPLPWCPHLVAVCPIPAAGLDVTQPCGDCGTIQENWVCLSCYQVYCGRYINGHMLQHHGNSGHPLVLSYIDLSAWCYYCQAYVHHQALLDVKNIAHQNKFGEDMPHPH
# Homo sapiens [3] = species: Homo sapiens; experiment: Selectivity for HDAC6 over HDAC1
# Histone deacetylase 1 = Histone deacetylase 1 (Homo sapiens, UniProt Q13547); experiment: Inhibition of HDAC1
# Homo sapiens [4] = species: Homo sapiens; experiment: Selectivity for HDAC6 over HDAC4
# HCT-116 [5] = experiment: Increase in acetylated histone H4 accumulation in human HCT116 cells after 8 hrs; format: functional, cell-based; procedure, shortened: as §1
# Chain of Histone deacetylase 1 (Q13547 whole entry): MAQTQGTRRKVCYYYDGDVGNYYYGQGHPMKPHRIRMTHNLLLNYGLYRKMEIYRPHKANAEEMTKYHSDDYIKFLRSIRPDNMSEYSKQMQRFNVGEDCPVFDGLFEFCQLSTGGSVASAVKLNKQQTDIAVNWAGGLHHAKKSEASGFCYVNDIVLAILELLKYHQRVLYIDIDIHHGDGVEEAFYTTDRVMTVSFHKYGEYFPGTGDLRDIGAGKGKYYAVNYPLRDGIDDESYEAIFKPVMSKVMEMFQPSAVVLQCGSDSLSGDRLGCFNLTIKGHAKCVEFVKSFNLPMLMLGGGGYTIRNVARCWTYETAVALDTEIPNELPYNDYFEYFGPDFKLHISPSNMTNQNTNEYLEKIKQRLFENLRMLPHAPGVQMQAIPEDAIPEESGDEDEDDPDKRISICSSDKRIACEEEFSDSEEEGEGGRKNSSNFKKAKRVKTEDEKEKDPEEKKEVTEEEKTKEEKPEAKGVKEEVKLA
# Chain of Histone deacetylase 4 (P56524 whole entry): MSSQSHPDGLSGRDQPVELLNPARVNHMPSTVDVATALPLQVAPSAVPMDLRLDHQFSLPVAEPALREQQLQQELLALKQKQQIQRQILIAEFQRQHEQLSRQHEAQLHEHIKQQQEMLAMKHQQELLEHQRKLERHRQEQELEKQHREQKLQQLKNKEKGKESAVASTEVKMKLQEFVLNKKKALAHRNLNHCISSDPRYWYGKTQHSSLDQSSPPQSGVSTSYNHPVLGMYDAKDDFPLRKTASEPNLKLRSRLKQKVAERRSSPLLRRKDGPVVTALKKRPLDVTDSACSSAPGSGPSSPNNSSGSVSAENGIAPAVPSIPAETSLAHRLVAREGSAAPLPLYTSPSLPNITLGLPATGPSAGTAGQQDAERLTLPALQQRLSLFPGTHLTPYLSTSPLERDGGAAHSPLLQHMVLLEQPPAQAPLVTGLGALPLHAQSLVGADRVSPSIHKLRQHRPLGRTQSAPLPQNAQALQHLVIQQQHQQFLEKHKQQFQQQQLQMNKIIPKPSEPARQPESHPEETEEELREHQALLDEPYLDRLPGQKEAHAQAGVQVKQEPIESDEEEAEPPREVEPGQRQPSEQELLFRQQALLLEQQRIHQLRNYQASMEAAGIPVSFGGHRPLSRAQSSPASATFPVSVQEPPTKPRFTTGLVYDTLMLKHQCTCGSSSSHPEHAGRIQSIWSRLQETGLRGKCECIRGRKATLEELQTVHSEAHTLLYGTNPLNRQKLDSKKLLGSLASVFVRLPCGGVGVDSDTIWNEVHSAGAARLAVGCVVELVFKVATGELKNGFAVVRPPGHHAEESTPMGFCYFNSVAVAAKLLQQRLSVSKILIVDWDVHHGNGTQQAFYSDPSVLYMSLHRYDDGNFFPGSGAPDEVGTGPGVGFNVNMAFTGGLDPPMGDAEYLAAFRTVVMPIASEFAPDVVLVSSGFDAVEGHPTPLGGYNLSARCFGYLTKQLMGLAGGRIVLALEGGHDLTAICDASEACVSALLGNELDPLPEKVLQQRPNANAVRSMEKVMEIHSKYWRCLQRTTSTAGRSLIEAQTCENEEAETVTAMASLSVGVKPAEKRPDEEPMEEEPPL
IC50 (Histone deacetylase 4) [nM],IC50 [2] [nM],Selectivity ratio (Homo sapiens [3]),IC50 (Histone deacetylase 1) [nM],Selectivity ratio (Homo sapiens [4]),Compound,Activity (HCT-116 [1]),other results
,,,,,CC(C)C(=O)SCCCCC[C@H](NC(=O)OC(C)(C)C)C(=O)NC1CCCC1,Dose-dependent effect,
,,,,,CC(C)C(=O)SCCCCC[C@H](NC(=O)OC(C)(C)C)C(=O)NC1CCCCCC1,Dose-dependent effect,
1030,29,42,1210,36,CC(C)(C)OC(=O)N[C@@H](CCCCCS)C(=O)NC1CCCC1,,
,,,,,CC(C)C(=O)SCCCCC[C@H](NC(=O)OC(C)(C)C)C(=O)NC1CCCCC1,Dose-dependent effect,
840,23,39,900,37,CC(C)(C)OC(=O)N[C@@H](CCCCCS)C(=O)NC1CCCCCC1,,
,,,,,CC(C)C(=O)SCCCCCCC(=O)Nc1nc(-c2ccccc2)cs1,Active,Activity (HCT-116 [5]): Active
,,,,,CC(C)C(=O)SCCCCCCC(=O)Nc1cccc(-c2ccccc2)c1,,Activity (HCT-116 [5]): Active
,,,,,CC(C)C(=O)SCCCCC[C@H](NC(=O)OC(C)(C)C)C(=O)NC(C)(C)C,Dose-dependent effect,
1140,36,35,1270,32,CC(C)(C)OC(=O)N[C@@H](CCCCCS)C(=O)NC1CCCCC1,,
